# Experimental data of several laboratories.
# Target: Tyrosine-protein kinase receptor TYRO3 (TYRO3, Homo sapiens, UniProt Q06418)
# Residues used in one study (Q06418 41-890): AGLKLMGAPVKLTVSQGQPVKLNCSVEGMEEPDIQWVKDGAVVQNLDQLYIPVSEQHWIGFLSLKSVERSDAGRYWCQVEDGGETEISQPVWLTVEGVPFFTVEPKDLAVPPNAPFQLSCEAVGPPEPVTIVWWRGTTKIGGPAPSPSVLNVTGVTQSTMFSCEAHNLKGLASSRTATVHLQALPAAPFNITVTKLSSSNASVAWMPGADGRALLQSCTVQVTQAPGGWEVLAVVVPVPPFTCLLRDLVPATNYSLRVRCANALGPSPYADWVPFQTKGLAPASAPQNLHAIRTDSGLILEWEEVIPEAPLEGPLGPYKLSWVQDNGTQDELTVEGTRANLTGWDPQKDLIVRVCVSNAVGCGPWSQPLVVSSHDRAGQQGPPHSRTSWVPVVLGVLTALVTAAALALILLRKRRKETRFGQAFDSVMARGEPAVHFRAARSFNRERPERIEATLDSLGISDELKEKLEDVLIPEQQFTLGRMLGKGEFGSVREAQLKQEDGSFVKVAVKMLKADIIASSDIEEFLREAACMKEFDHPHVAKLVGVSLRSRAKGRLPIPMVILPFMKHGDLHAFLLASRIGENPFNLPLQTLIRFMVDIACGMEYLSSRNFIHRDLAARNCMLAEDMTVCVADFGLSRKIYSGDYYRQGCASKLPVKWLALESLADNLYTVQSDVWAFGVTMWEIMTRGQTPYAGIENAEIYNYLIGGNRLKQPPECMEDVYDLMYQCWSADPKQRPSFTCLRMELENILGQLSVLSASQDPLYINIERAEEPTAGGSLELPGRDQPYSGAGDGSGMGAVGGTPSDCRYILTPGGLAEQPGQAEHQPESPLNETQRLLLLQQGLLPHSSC
Compound,observed,technique,tested at,remaining binding [%]
COc1cnc(Nc2cccc(S(N)(=O)=O)c2)nc1N1CCN(c2ccccc2)C(=O)C1,binding,competition with immobilised ligand,1 µM,100
Cc1cnn2ncc(-c3ccnc(N(C)C)n3)c2c1,binding,,1 µM,100
Cc1cnc(Nc2ccc(C(=O)N3CCC(N4CCCC4)CC3)cc2)nc1-c1cc2ccccc2s1,binding,competition with immobilised ligand,1 µM,58
CS(=O)(=O)NCC[C@H](NC(=O)c1cncc2c1cnn2-c1ccc(F)cc1)c1ccnc(S(C)(=O)=O)c1,cell-free assay,competition with immobilised ligand,1 µM,94
C[C@H]1CCN(c2nccc(-c3cnn4ncccc34)n2)C1,binding,,1 µM,100
O=C(NCCCN1CCOCC1)c1ccc(Nc2nccc(-c3cc4ccccc4s3)n2)cc1,binding,competition with immobilised ligand,1 µM,90
F[C@@H]1CCN(c2nccc(-c3cnn4ncccc34)n2)C1,binding,,1 µM,89
CNCc1ccccc1-c1csc([C@H](C)Nc2nc(C)nc3cc(OC)c(OC)cc23)c1,cell-free assay,competition with immobilised ligand,1 µM,100
N[C@H]1CCN(c2nccc(-c3cnn4ncccc34)n2)C1,binding,,1 µM,88
CCc1ccccc1C(=O)Nc1n[nH]c2c(C)c(F)c(C3C(C#N)=C(C)N(C)C(C)=C3C#N)cc12,cell-free assay,competition with immobilised ligand,1 µM,100
CCN1CCN(Cc2ccc(C(=O)Nc3ccc(C)c(Oc4ccc5c(c4)CC(=O)N5)c3)cc2C(F)(F)F)CC1,binding,competition with immobilised ligand,1 µM,100
C[C@@H](c1ccc(-n2cnc3c(N)ncnc32)cc1)N1CCc2nn(C)c(Cc3ccccc3)c2C1=O,binding,competition with immobilised ligand,0.1 µM,100
FC(F)(F)Oc1cccc(-c2cnc3ccc(-c4ccncc4)nn23)c1,cell-free assay,competition with immobilised ligand,5 µM,83
Cc1c(NC(=O)c2cc(C(N)=O)nc3cc(F)ccc23)c(C(F)(F)F)nn1Cc1ccc(C#N)cc1,cell-free assay,competition with immobilised ligand,1 µM,81
O=C(c1ccc(Nc2ncc(Cl)c(-c3ccc(Cl)s3)n2)cc1)N1CCC(N2CCCC2)CC1,binding,competition with immobilised ligand,1 µM,57
c1cncc(-c2cccc(Nc3nccc(NC4CCCCC4)n3)c2)c1,binding,competition with immobilised ligand,10 µM,9.3
c1cnn2ncc(-c3ccnc(N4CCC45COC5)n3)c2c1,binding,,1 µM,73
CNC(=O)c1ccc(Nc2ncc(C(F)(F)F)c(NCc3nccnc3N(C)S(C)(=O)=O)n2)cc1,cell-free assay,competition with immobilised ligand,0.1 µM,100
COc1ccnn2ncc(-c3ccnc(N(C)C)n3)c12,binding,,1 µM,100
Cn1nc(C(=O)NCc2ccc(C(=O)O)cc2)cc1-c1ccc2[nH]ccc2c1,cell-free assay,competition with immobilised ligand,0.1 µM,100
CN(C)c1nccc(-c2cnn3ncccc23)n1,binding,,1 µM,75
O=C(Nc1c[nH]nc1C(=O)NC1CCNCC1)c1cc(F)cc(F)c1,binding,competition with immobilised ligand,1 µM,100
